Test results published in ChEMBL document CHEMBL1125346, “Guanidinophenyl-substituted enol lactones as selective, mechanism-based inhibitors of trypsin-like serine proteases” (J Med Chem, 1992).

Experiments:
[1] = target: Chymotrypsinogen A (Bos taurus) (UniProt P00766); assay: Time for which maximum percent inhibition persists was determined against alpha-chymotrypsin (17 nM); format: functional
Procedure, shortened: (§1)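 Enzyme incubated with excess lactone added from DMSO stock (final 10% DMSO); aliquots over 2 h diluted into substrate: chymotrypsin Suc-AAPF-pNA 315 µM, pH 7.2, 410 nm; t-PA Spectrozyme t-PA 0.2 mM, Tris-imidazole pH 8.4, 405 nm; HNE MeO-Suc-AAPV-pNA 150 µM, pH 7.4, 410 nm; plasmin Ts-GPK-pNA 157.4 µM, pH 7.8, 404 nm; thrombin Ts-GPR-pNA 75 µM, pH 8.0, 408 nm; trypsin Z-VGR-pNA 155 µM, pH 7.2, 404 nm. Activity given relative to a no-lactone control. Some runs used a 10-min substrate-free delay after dilution. ∞ means no recovery over 2 h.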

[2] = target: Chymotrypsinogen A (Bos taurus) (UniProt P00766); assay: Time to reach maximum percent inhibition by the compound was determined against alpha-chymotrypsin (17 nM); format: functional
Procedure, shortened: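 α-Chymotrypsin with excess lactone (DMSO, 10% final) was sampled over 2 h into Suc-Ala-Ala-Pro-Phe-pNA (315 μM) in 0.2 M phosphate, pH 7.2. Absorbance at 410 nm gave the remaining activity versus a control without lactone. Minutes to maximal inhibition were taken.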

[3] = target: Chymotrypsinogen A (Bos taurus) (UniProt P00766); assay: Maximum percent inhibition by the compound was determined against Chymotrypsinogen (17 nM); procedure, shortened: as §1
[4] = target: T1, Neutrophil elastase (Homo sapiens) (UniProt P08246); assay: Maximum percent inhibition by the compound was determined against human neutrophil elastase HNE(66 nM); procedure, shortened: as §1
T1 sequence (whole entry): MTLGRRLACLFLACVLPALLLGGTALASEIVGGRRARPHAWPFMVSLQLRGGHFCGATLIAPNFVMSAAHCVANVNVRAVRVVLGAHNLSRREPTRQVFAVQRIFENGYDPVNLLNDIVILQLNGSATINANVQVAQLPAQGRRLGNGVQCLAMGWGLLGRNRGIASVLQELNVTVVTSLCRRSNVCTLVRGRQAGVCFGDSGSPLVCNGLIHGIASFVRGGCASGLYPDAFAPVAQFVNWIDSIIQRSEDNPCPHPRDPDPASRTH

[5] = target: T1, Neutrophil elastase (Homo sapiens); assay: Time to reach maximum percent inhibition by the compound was determined against human neutrophil elastase HNE(66 nM); format: functional
Procedure, shortened: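 HNE was incubated with excess lactone in 10% final DMSO. Aliquots drawn during 2 h went into MeO-Suc-Ala-Ala-Pro-Val-pNA (150 μM) in 0.1 M phosphate, 0.5 M NaCl, pH 7.4, read at 410 nm. Activity was set relative to a lactone-free control, and the time (min) to peak inhibition was noted.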

[6] = target: Plasminogen (Homo sapiens) (UniProt P00747); assay: Time to reach maximum percent inhibition by the compound was determined against plasmin(625 nM); format: functional
Procedure, shortened: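 Plasmin plus excess lactone (10% final DMSO) was sampled over 2 h into Ts-Gly-Pro-Lys-pNA (157.4 μM) in 0.05 M phosphate, pH 7.8. The slope at 404 nm, relative to an enzyme-only control, gave residual activity. Minutes needed to reach maximal inhibition were reported.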

[7] = target: Plasminogen (Homo sapiens) (UniProt P00747); assay: Substrate binding constant against plasmin
Procedure, shortened: (§2)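 Competitive substrate assay: lactone (DMSO, final 10% v/v) and chromogenic substrate combined in buffer, enzyme added, absorbance followed to steady state. Turnover-corrected semilog plot gives kobs; I0 vs I0/kobs replot (eq 6) with separately determined Km yields Ki and ka. Where no burst was seen, Ki was estimated from Km(app) replots using 15-s initial velocities. Buffers and substrates as in incubation assay.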

[8] = target: Plasminogen (Homo sapiens) (UniProt P00747); assay: Second order rate constant against plasmin; procedure, shortened: as §2
[9] = target: Plasminogen (Homo sapiens) (UniProt P00747); assay: Time for which maximum percent inhibition persists was determined against plasmin(625 nM); * =no enzyme activity was recovered over 2 h; format: functional; procedure, shortened: as §1
[10] = target: Plasminogen (Homo sapiens) (UniProt P00747); assay: Maximum percent inhibition by the compound was determined against plasmin(625 nM); procedure, shortened: as §1
[11] = target: Plasminogen (Homo sapiens) (UniProt P00747); assay: Acylation rate constant against plasmin; procedure, shortened: as §2
[12] = target: Tissue-type plasminogen activator (Homo sapiens) (UniProt P00750); assay: Maximum percent inhibition by the compound was determined against Tissue plasminogen activator (19.4 nM); procedure, shortened: as §1
[13] = target: Tissue-type plasminogen activator (Homo sapiens) (UniProt P00750); assay: Time for which maximum percent inhibition persists was determined against Tissue plasminogen activator (19.4 nM); format: functional; procedure, shortened: as §1
[14] = target: Tissue-type plasminogen activator (Homo sapiens) (UniProt P00750); assay: Time to reach maximum percent inhibition by the compound was determined against Tissue plasminogen activator (19.4 nM); format: functional
Procedure, shortened: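 Tissue plasminogen activator was exposed to excess lactone (10% final DMSO). Over 2 h, aliquots were diluted into Spectrozyme t-PA (0.2 mM) in Tris-imidazole, I 0.3, pH 8.4. Hydrolysis at 405 nm gave residual activity relative to an enzyme-only control. The time (min) to reach maximal percent inhibition was recorded.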

[15] = target: Prothrombin (Homo sapiens) (UniProt P00734); assay: Time to reach maximum percent inhibition by the compound was determined against thrombin (1.93 nM); format: functional
Procedure, shortened: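 Thrombin was incubated with excess lactone (DMSO, 10% final). Aliquots over 2 h were diluted into Ts-Gly-Pro-Arg-pNA (75 μM) in 0.05 M phosphate, 0.01 M EDTA, 10 g/L PEG 8000, 10 mg/L aprotinin, pH 8.0, and read at 408 nm against a no-lactone control. Time to maximal inhibition was recorded.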

[16] = target: T2, Serine protease 1 (Bos taurus) (UniProt P00760); assay: Substrate binding constant against trypsin; procedure, shortened: as §2
T2 sequence (whole entry): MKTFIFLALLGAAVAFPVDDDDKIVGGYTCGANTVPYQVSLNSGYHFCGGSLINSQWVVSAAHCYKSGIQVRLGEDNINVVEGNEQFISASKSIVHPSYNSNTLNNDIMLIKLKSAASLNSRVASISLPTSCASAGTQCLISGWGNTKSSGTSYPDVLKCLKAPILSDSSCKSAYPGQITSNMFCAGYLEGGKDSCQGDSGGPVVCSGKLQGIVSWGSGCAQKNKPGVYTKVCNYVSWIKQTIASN

[17] = target: T2, Serine protease 1 (Bos taurus); assay: Second order rate constant against trypsin; procedure, shortened: as §2
[18] = target: T2, Serine protease 1 (Bos taurus); assay: Time to reach maximum percent inhibition by the compound was determined against trypsin (14.6 nM); format: functional
Procedure, shortened: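 Trypsin was incubated with excess lactone added from DMSO stock (10% final DMSO). Aliquots taken over 2 h were diluted into Z-Val-Gly-Arg-pNA (155 μM) in 0.2 M phosphate, pH 7.2, and read at 404 nm. Activity came from the absorbance slope versus a no-lactone control. Reported are minutes to maximal inhibition and minutes it persisted; ∞ means no recovery within 2 h.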

[19] = target: T3, Urokinase-type plasminogen activator (Homo sapiens, UniProt P00749); assay: Decylation rate constant against Urokinase-type plasminogen activator
[20] = target: Prothrombin (Homo sapiens) (UniProt P00734); assay: Maximum percent inhibition by the compound was determined against thrombin (1.93 nM); procedure, shortened: as §1
[21] = target: T2, Serine protease 1 (Bos taurus); assay: Acylation rate constant against trypsin; procedure, shortened: as §2
[22] = target: T4, Serine protease 1 (Bos taurus, UniProt P00760); assay: Decylation rate constant against trypsin
T4 sequence (P00760 whole entry): T2 sequence (whole entry)
Procedure, shortened: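 Trypsin incubated 30–45 min with excess lactone (same I0/E0 as incubation assay). Free inhibitor removed by two 1-h centrifugations at 0 °C. Activity recovery followed at room temperature against an inhibitor-free control carried through the same treatment; kd is the slope of ln remaining activity vs time. Substrate Z-Val-Gly-Arg-pNA 155 µM, 0.2 M phosphate pH 7.2, 404 nm.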

[23] = Ratio of initial inhibitor concentration to initial Chymotrypsinogen concentration
Procedure, shortened: (§3)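 Ratio I0/E0 of lactone to enzyme in the 2-h incubation assay; lactone added from DMSO stock to buffered enzyme (final 10% DMSO).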

[24] = Ratio of initial inhibitor concentration to initial HNE concentration; procedure, shortened: as §3
[25] = Ratio of initial inhibitor concentration to initial Plasmin concentration; procedure, shortened: as §3
[26] = Ratio of initial inhibitor concentration to initial t-PA concentration; procedure, shortened: as §3
[27] = Ratio of initial inhibitor concentration to initial thrombin concentration; procedure, shortened: as §3
[28] = Ratio of initial inhibitor concentration to initial trypsin concentration; procedure, shortened: as §3
[29] = Ratio of initial inhibitor concentration to initial urokinase concentration; procedure, shortened: as §3
[30] = target: T3, Urokinase-type plasminogen activator
[31] = target: T3, Urokinase-type plasminogen activator; remark: listed apart in the source
[32] = target: T3, Urokinase-type plasminogen activator; remark: listed apart in the source
[33] = target: T1, Neutrophil elastase (Homo sapiens); assay: Time for which maximum percent inhibition persists was determined against human neutrophil elastase HNE(66 nM); format: functional; procedure, shortened: as §1
[34] = target: Tissue-type plasminogen activator (Homo sapiens) (UniProt P00750); assay: Maximum percent inhibition persists was determined against Tissue plasminogen activator (19.4 nM); procedure, shortened: as §1
[35] = target: Prothrombin (Homo sapiens) (UniProt P00734); assay: Time for which maximum percent inhibition persists was determined against thrombin (1.93 nM); format: functional; procedure, shortened: as §1
[36] = target: T2, Serine protease 1 (Bos taurus); assay: Maximum percent inhibition by the compound was determined against trypsin (14.6 nM); procedure, shortened: as §1
[37] = target: T3, Urokinase-type plasminogen activator; assay: Substrate binding constant against Urokinase

Chain of Tissue-type plasminogen activator (Homo sapiens) (P00750 36-562 limits assumed): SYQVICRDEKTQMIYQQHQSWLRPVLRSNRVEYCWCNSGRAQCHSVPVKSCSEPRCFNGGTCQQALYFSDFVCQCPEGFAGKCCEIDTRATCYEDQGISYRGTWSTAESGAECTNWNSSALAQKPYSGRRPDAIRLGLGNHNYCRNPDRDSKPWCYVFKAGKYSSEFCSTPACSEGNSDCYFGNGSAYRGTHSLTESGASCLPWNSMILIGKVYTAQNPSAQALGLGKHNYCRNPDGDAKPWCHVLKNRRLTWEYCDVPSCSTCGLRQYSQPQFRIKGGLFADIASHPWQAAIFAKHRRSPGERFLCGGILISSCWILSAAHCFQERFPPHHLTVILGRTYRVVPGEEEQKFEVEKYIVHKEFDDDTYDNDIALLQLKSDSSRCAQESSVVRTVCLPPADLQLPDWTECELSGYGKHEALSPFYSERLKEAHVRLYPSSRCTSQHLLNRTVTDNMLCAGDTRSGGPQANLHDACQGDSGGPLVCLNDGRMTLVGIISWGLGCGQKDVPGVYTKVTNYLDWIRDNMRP
Chain of Plasminogen (Homo sapiens) (P00747 97-580 limits assumed): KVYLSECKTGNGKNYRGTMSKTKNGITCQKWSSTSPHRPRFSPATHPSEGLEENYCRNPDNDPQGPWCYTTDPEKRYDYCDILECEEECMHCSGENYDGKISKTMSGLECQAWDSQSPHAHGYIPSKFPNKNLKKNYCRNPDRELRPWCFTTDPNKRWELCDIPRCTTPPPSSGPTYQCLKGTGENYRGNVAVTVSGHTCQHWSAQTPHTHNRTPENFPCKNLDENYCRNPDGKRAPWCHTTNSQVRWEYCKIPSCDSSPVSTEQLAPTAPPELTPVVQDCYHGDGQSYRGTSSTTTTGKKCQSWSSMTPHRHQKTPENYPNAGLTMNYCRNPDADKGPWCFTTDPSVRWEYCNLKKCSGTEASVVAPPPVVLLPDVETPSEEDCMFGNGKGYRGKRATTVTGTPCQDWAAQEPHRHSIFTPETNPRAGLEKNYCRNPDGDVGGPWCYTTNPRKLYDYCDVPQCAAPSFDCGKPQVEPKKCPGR
Chain of Plasminogen (Homo sapiens) (P00747 581-810 limits assumed): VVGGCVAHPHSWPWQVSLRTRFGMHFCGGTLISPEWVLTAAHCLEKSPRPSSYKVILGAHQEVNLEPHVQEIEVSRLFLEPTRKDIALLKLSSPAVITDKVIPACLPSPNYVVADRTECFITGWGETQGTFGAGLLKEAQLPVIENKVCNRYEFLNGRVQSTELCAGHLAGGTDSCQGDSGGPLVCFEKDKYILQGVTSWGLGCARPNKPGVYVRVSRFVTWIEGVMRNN

SMILES | TIME [1] | TIME [2] | inhibition [3] | inhibition [4] | TIME [5] | TIME [6] | Ks [7] | Rate [8] | TIME [9] | inhibition [10] | Ka [11] | TIME [13] | TIME [14] | TIME [15] | Rate [17] | inhibition [20] | Ka [21] | Kd [22] | Ratio [23] | Ratio [24] | also measured
C=C1CC(c2ccc(NC(=N)N)cc2)CC(=O)O1 (stereo not given) | 0.75 h | 0 h | 34% | 27% | 0.5 h | 0 h | 63.7 µM | 1.5 ka/Ks | No enzyme activity | 79% | 97 min⁻¹ | 0.5 h | 0.25 h | 0.25 h | 10 ka/Ks | 40% | 91 min⁻¹ | 3.3e-05 s⁻¹ | 118 Io/Eo | 36 Io/Eo | inhibition [12]: 24%; Ks [16]: 9.4 µM; TIME [18]: 0.333 h; Kd [19]: 0.00015 s⁻¹; Ratio [25]: 16 Io/Eo; Ratio [26]: 100 Io/Eo; Ratio [27]: 518 Io/Eo; Ratio [28]: 86 Io/Eo; Ratio [29]: 50 Io/Eo; Ks [30]: 0.12 µM; Rate [31]: 2 ka/Ks; Ka [32]: 0.24 min⁻¹
N=C(N)Nc1ccc(C2CC(=O)O/C(=C/I)C2)cc1 (stereo not given) | 0.25 h | 0 h | 47% | 67% | 0.25 h | 1 h | 11 µM | 0.9 ka/Ks | No enzyme activity | 97% | 11 min⁻¹ | 0.25 h | 0 h | 1.5 h | 0.13 ka/Ks | 38% | 0.54 min⁻¹ | 0.00033 s⁻¹ | 118 Io/Eo | 36 Io/Eo | TIME [33]: 0.25 h; inhibition [34]: 22%; TIME [35]: 0 h; inhibition [36]: 99%; Ratio [25]: 16 Io/Eo; Ratio [26]: 100 Io/Eo; Ratio [27]: 518 Io/Eo; Ratio [28]: 86 Io/Eo; Ratio [29]: 50 Io/Eo; Ks [30]: 7.83 µM; Rate [31]: 0.33 ka/Ks; Ka [32]: 2.61 min⁻¹; Ks [37]: 7.83 µM
